Calls of active or inactive are those of the source. The calls are words filed in the database; no cut-off is given here.
What was measured:
[1] = molecular target: T1, Indoleamine 2,3-dioxygenase 1 (Homo sapiens, UniProt P14902); assay: Inhibition of human IDO1 incubated for 60 mins in presence of L-tryptophan by HPLC analysis
How it was run: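 Recombinant human IDO1 (10 μg/mL) was assayed in 50 mM potassium phosphate pH 6.5 with 10 mM ascorbate, 10 μM methylene blue and 100 μg/mL catalase. Reaction was started with 200 μM L-Trp and run at 37 °C for 60 min. It was stopped with TCA, then held at 50 °C for 15 min to hydrolyse N-formylkynurenine. Kynurenine was measured by reversed-phase HPLC at 360 nm; triplicate determinations averaged.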
Target sequence in this assay (P14902 whole entry): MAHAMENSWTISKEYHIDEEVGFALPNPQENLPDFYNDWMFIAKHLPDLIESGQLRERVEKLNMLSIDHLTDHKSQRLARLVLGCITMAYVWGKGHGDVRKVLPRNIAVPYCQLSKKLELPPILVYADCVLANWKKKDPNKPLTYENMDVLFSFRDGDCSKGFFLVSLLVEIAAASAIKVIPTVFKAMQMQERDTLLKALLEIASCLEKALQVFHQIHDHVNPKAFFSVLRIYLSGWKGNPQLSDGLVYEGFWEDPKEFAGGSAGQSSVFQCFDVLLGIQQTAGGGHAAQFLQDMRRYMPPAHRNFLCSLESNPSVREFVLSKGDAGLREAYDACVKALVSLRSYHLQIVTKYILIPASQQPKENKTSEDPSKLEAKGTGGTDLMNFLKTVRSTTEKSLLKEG

HCT-116 [2] = assay: Growth inhibition of human HCT116 cells incubated for 24 hrs by MTT assay; format: functional, cell-based
How it was run: (§1)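 Cells grown in DMEM (4.5 g/L glucose) with 10% FBS, penicillin/streptomycin and 2 mM glutamine, seeded and allowed 24 h to attach, then exposed 24 h to compound. The range was 5–80 μM or 2.5–80 μM. MTT (500 μM in PBS) was added for 3 h at 37 °C in the dark. Formazan was dissolved in propan-2-ol/0.04 N HCl and read at 550 nm. Viability is given as % of 0.1% DMSO control; three independent experiments in triplicate.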

[3] = molecular target: T1, Indoleamine 2,3-dioxygenase 1; assay: Inhibition of human IDO1 at 100 uM incubated for 60 mins in presence of L-tryptophan by HPLC analysis relative to control
Target sequence in this assay (P14902 whole entry, looked up): as the sequence (P14902 whole entry) above

HCT-116 [4] = assay: Induction of cell death in human HCT-116 cells assessed as reduction in Bcl-xL expression at 10 uM incubated for 24 hrs by Western blot analysis; format: functional, cell-based; conditions: dose 20.0 µM, in the assay text read “at 20 uM” for “at 10 uM”
How it was run: (§2)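 Cells were treated 24 h with compound or DMSO, then lysed in RIPA-type buffer (50 mM Tris pH 7.4, 150 mM NaCl, 0.1% SDS, 1% deoxycholate, 1% Triton X-100, 5 mM EDTA, protease inhibitors). Protein was quantified by Bradford, run on 12% SDS-PAGE and transferred to PVDF. Blots were probed overnight at 4 °C for Mcl1, Bcl-xL (1:1000), β-catenin (1:500) and β-actin loading control (1:5000), with HRP secondary and ECL detection.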

HT-29 [5] = assay: Induction of cell death in human HT-29 cells assessed as reduction in Mcl1 expression at 10 uM incubated for 24 hrs by Western blot analysis
HT-29 [6] = assay: Induction of cell cycle arrest in human HT-29 cells assessed as increase of accumulation at G2/M phase at 20 uM incubated for 24 hrs by […] staining based flow cytometry; format: functional; conditions: dose 10.0 µM, in the assay text read “at 10 uM” for “at 20 uM”
How it was run: (§3)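 Cells in DMEM/10% FBS were treated 24 h at 20, 10 or 2.5 μM alongside a 0.1% DMSO vehicle, then stained with propidium iodide for DNA content by flow cytometry, acquiring at least 10000 cells per sample. G0/G1, S and G2/M fractions are expressed as fold change versus DMSO. Values are mean ± SD of three independent experiments.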

HT-29 [7] = assay: Growth inhibition of human HT-29 cells assessed as cell viability at 10 uM incubated for 24 hrs by MTT assay; format: functional; conditions: read-out: Activity; how it was run: as §1
HT-29 [8] = assay: Growth inhibition of human HT-29 cells incubated for 24 hrs by MTT assay; format: functional, cell-based; how it was run: as §1
HT-29 [9] = assay: Reversible induction of cell cycle arrest in human HT-29 cells assessed as increase of accumulation at G2/M phase at 20 uM incubated for 24 hrs and harvested after further 24 hrs recovery in drug-free medium by […] staining based flow cytometry; format: functional
How it was run: (§4)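 Cells were exposed 24 h to 20, 10 or 2.5 μM or to 0.1% DMSO, then washed into drug-free medium for a further 24 h before harvest. DNA content was measured by propidium iodide flow cytometry on at least 10000 cells per sample. G2/M and other phase fractions are given as fold change versus DMSO, as mean ± SD of three independent experiments.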

HCT-116 [10] = assay: Induction of cell death in human HCT-116 cells assessed as reduction in Mcl1 expression at 10 uM incubated for 24 hrs by Western blot analysis; format: functional, cell-based; conditions: dose 20.0 µM, in the assay text read “at 20 uM” for “at 10 uM”; how it was run: as §2
HT-29 [11] = assay: Induction of cell death in human HT-29 cells assessed as reduction in beta-catenin expression at 10 uM incubated for 24 hrs by Western blot analysis
HCT-116 [12] = assay: Induction of cell death in human HCT-116 cells assessed as reduction in beta-catenin expression at 10 uM incubated for 24 hrs by Western blot analysis; format: functional, cell-based; conditions: dose 20.0 µM, in the assay text read “at 20 uM” for “at 10 uM”; how it was run: as §2
HT-29 [13] = assay: Induction of cell death in human HT-29 cells assessed as reduction in Bcl-xL expression at 10 uM incubated for 24 hrs by Western blot analysis
HCT-116 [14] = assay: Induction of cell cycle arrest in human HCT116 cells assessed as increase of accumulation at G2/M phase at 20 uM incubated for 24 hrs by […] staining based flow cytometry; format: functional; how it was run: as §3
HCT-116 [15] = assay: Reversible induction of cell cycle arrest in human HCT-116 cells assessed as increase of accumulation at G2/M phase at 10 uM incubated for 24 hrs and harvested after further 24 hrs recovery in drug-free medium by […] staining based flow cytometry; format: functional; how it was run: as §4
HCT-116 [16] = assay: Growth inhibition of human HCT116 cells assessed as cell viability at 20 uM incubated for 24 hrs by MTT assay; format: functional; conditions: read-out: Activity; how it was run: as §1
HT-29 [17] = assay: Induction of cell death in human HT-29 cells assessed as reduction in beta-catenin expression at 10 uM incubated for 24 hrs by Western blot analysis; format: functional, cell-based; conditions: dose 2.5 µM, in the assay text read “at 2.5 uM” for “at 10 uM”; how it was run: as §2
HT-29 [18] = assay: Induction of cell cycle arrest in human HT-29 cells assessed as increase of accumulation at G2/M phase at 2.5 uM incubated for 24 hrs by […] staining based flow cytometry; format: functional; how it was run: as §3
HCT-116 [19] = assay: Growth inhibition of human HCT116 cells assessed as cell viability at 10 uM incubated for 24 hrs by MTT assay; format: functional; conditions: read-out: Activity; how it was run: as §1
HT-29 [20] = assay: Growth inhibition of human HT-29 cells assessed as cell viability at 2.5 uM incubated for 24 hrs by MTT assay; format: functional; conditions: read-out: Activity; how it was run: as §1
HT-29 [21] = assay: Reversible induction of cell cycle arrest in human HT-29 cells assessed as increase of accumulation at G2/M phase at 10 uM incubated for 24 hrs and harvested after further 24 hrs recovery in drug-free medium by […] staining based flow cytometry; format: functional; how it was run: as §4
HCT-116 [22] = assay: Induction of cell cycle arrest in human HCT116 cells assessed as increase of accumulation at G2/M phase at 10 uM incubated for 24 hrs by […] staining based flow cytometry; format: functional; how it was run: as §3
HCT-116 [23] = assay: Reversible induction of cell cycle arrest in human HCT-116 cells assessed as increase of accumulation at G2/M phase at 2.5 uM incubated for 24 hrs and harvested after further 24 hrs recovery in drug-free medium by […] staining based flow cytometry; format: functional; how it was run: as §4
HT-29 [24] = assay: Induction of cell death in human HT-29 cells assessed as reduction in Mcl1 expression at 2.5 uM incubated for 24 hrs by Western blot analysis; format: functional, cell-based; how it was run: as §2
HT-29 [25] = assay: Induction of cell death in human HT-29 cells assessed as reduction in Bcl-xL expression at 2.5 uM incubated for 24 hrs by Western blot analysis; format: functional, cell-based; how it was run: as §2
HT-29 [26] = assay: Induction of cell death in human HT-29 cells assessed as reduction in beta-catenin expression at 2.5 uM incubated for 24 hrs by Western blot analysis; format: functional, cell-based; how it was run: as §2
HT-29 [27] = assay: Induction of cell death in human HT-29 cells assessed as reduction in Bcl-xL expression at 10 uM incubated for 24 hrs by Western blot analysis; format: functional, cell-based; conditions: dose 2.5 µM, in the assay text read “at 2.5 uM” for “at 10 uM”; how it was run: as §2
HT-29 [28] = assay: Induction of cell death in human HT-29 cells assessed as reduction in Mcl1 expression at 10 uM incubated for 24 hrs by Western blot analysis; format: functional, cell-based; conditions: dose 2.5 µM, in the assay text read “at 2.5 uM” for “at 10 uM”; how it was run: as §2

COc1ccccc1Sc1c[nH]c2ccc(Br)cc12
IC50 [1]: 24 µM

COc1cccc(Sc2c[nH]c3ccc(Cl)cc23)c1
IC50 [1]: 21 µM

COc1cc(OC)cc(Sc2c[nH]c3cc(Cl)ccc23)c1
IC50 [1]: 15 µM

COc1cc(OC)cc(Sc2c[nH]c3c(Cl)c(Cl)ccc23)c1
IC50 [1]: 90 µM

COc1cc(Sc2c[nH]c3ccc(Cl)cc23)cc(OC)c1OC
IC50 [1]: 40 µM

Cc1ccccc1Sc1c[nH]c2ccc(Cl)cc12
IC50 [1]: 21 µM

Cc1cc(C)cc(Sc2c[nH]c3ccc(Cl)cc23)c1
IC50 [1]: 20 µM

COc1ccc(Sc2c[nH]c3ccc(Cl)cc23)cc1
IC50 [1]: 16 µM

Cc1cccc(Sc2c[nH]c3ccc(Cl)cc23)c1
IC50 [1]: 100 µM

COc1cc(OC)cc(Sc2c[nH]c3cccc(Cl)c23)c1
IC50 [1]: 52 µM

CCOc1ccc2[nH]cc(Sc3ccccc3OC)c2c1
IC50 [1]: > 200 µM

COc1ccccc1Sc1c[nH]c2ccc(Cl)cc12
growth inhibition (GI) (HCT-116 [2]): Dose-dependent effect
inhibition [3]: 80%
Activity (HCT-116 [4]): Active
Activity (HT-29 [5]): Active
Activity (HT-29 [6]): Active
viability at 10 µM (HT-29 [7]): 40%
growth inhibition (GI) (HT-29 [8]): Dose-dependent effect
Activity (HT-29 [9]): Active
Activity (HCT-116 [10]): Active
Activity (HT-29 [11]): Active
Activity (HCT-116 [12]): Active
Activity (HT-29 [13]): Active
IC50 [1]: 17.5 µM
Activity (HCT-116 [14]): Active
Activity (HCT-116 [15]): Active
viability at 20 µM (HCT-116 [16]): 40%

COc1cc(OC)cc(Sc2c[nH]c3ncccc23)c1
IC50 [1]: > 200 µM

COc1cc(OC)cc(Sc2c[nH]c3c(Cl)cccc23)c1
IC50 [1]: > 200 µM

COc1ccccc1Sc1c[nH]c2ccc(I)cc12
IC50 [1]: 45 µM

COc1ccc(Sc2c[nH]c3ccc(Cl)cc23)c(OC)c1
IC50 [1]: > 50 µM

COc1ccccc1S(=O)(=O)c1c[nH]c2ccc(Cl)cc12
IC50 [1]: > 200 µM

Clc1ccc2[nH]cc(Sc3ccccc3)c2c1
IC50 [1]: > 200 µM

COc1cc(OC)cc(Sc2c[nH]c3ccc(Cl)cc23)c1
Activity (HT-29 [17]): Active
growth inhibition (GI) (HCT-116 [2]): Dose-dependent effect
Activity (HT-29 [18]): Active
viability at 10 µM (HCT-116 [19]): 40%
viability at 2.5 µM (HT-29 [20]): 40%
Activity (HT-29 [21]): Active
growth inhibition (GI) (HT-29 [8]): Dose-dependent effect
Activity (HCT-116 [22]): Active
Activity (HCT-116 [23]): Active
IC50 [1]: 7 µM
Activity (HT-29 [24]): Active
Activity (HT-29 [25]): Active
Activity (HT-29 [26]): Active
Activity (HT-29 [27]): Active
Activity (HT-29 [28]): Active

COC(=O)c1[nH]c2ccc(Cl)cc2c1Sc1ccccc1OC
IC50 [1]: > 200 µM

COc1ccccc1Sc1c[nH]c2ccc(F)cc12
IC50 [1]: 32 µM

COc1ccccc1C(=O)c1c[nH]c2ccc(Cl)cc12
IC50 [1]: > 200 µM

COc1cc(OC)cc(Sc2c[nH]c3ccccc23)c1
IC50 [1]: 25 µM

COc1cc(OC)cc(Sc2c(C)[nH]c3ccc(Cl)cc23)c1
IC50 [1]: 45 µM

Cc1ccc(Sc2c[nH]c3ccc(Cl)cc23)cc1
IC50 [1]: > 200 µM

COc1ccccc1Cc1c[nH]c2ccc(Cl)cc12
IC50 [1]: 63 µM

— ChEMBL document CHEMBL4715773, “New Inhibitors of Indoleamine 2,3-Dioxygenase 1: Molecular Modeling Studies, Synthesis, and Biological Evaluation” (J Med Chem, 2016)
